# Assay outcomes: PubChem, Johns Hopkins Ion Channel Center
# TRPC4 agonist = activators of mouse TRPC4 channel; 0.49% of 310,000 active; HEK293 TRPC4beta/mu-opioid, Fluo4 calcium fluorescence; active compounds read high; B-score at 10 µM; AID 2237;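 active means B-score above 5 SD of library B-scores, and initial fluorescence ratio not above library mean plus 5 SD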;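 further: positive B-score marks a calcium rise read as TRPC4 activation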
#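 Material: TRPC4beta and mu-opioid receptor HEK293 stable cells | Incubation: 45 min room-temperature Fluo4 loading, 110 s read | Detection: Kinetic Fluo4 calcium fluorescence | Measure: Integrated baseline-normalised fluorescence ratio, converted to per-well B score | Benchmarks: Low control buffer alone, high control maximal DAMGO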
# TRPC6 activator = activates the mouse TRPC6 cation channel | AID 2550 | B-score at 10 µM | 0.13% of 310,000 active | Q61143 | HEK293-TRPC6 membrane potential dye fluorescence; active compounds read high;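 active means B-score of the integrated fluorescence ratio above library mean plus 3 SD, and starting fluorescence ratio within library mean plus 5 SD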;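 further: higher score means more depolarization so channel activation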
# Target sequence (Q61143 whole entry, looked up): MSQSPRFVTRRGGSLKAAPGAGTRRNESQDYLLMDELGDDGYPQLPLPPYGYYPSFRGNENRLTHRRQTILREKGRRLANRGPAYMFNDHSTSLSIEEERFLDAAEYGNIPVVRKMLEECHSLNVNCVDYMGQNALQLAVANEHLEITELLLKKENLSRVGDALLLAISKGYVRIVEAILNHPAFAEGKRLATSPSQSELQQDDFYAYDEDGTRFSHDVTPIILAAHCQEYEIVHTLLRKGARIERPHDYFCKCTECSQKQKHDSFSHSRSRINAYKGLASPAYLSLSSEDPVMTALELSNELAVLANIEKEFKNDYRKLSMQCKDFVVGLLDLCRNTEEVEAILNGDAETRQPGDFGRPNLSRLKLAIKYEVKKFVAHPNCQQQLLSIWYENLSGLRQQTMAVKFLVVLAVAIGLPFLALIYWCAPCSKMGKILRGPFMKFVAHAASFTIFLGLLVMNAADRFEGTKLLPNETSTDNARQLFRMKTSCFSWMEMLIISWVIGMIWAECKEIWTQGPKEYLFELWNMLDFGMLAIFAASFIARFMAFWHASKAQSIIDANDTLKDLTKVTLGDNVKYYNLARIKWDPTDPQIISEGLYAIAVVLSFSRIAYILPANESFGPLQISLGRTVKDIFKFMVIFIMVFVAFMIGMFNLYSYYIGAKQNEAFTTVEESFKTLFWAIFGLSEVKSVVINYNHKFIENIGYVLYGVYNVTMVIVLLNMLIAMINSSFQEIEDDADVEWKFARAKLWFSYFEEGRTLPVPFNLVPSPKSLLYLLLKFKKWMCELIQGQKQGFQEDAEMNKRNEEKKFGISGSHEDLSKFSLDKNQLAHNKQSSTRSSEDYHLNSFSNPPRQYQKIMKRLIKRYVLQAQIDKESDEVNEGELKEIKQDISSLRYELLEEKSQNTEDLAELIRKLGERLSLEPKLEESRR
# TRPC4 inh = blocks the mouse TRPC4 cation channel; 0.39% of 300,000 active; B-score at 10 µM; AID 2247; HEK293 TRPC4beta/mu-opioid, DAMGO-evoked Fluo4 calcium flux; active compounds read low; Q9QUQ5;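 active means B-score over 3 SD under the library average, no early fluorescence shift, positive overall ratio signal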
#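 Material: HEK293 cells with stable TRPC4beta plus mu-opioid receptor expression / Probe or stimulus: DAMGO in two steps, submaximal then maximal / Compound: single concentration per test compound / Technique: kinetic Fluo4 fluorescence imaging of calcium influx / Read-out: per-well B score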
# TRPC6 inh = mouse TRPC6 channel inhibition; B-score at 10 µM; Q61143; AID 2553; 1.1% of 310,000 active; HEK293-TRPC6, membrane potential dye, ACh-evoked depolarization; active compounds read low;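 active means B-score under library mean minus 3 SD, initial fluorescence not abnormally high, positive integrated signal ratio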;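 further: B-score derived from integrated fluorescence ratio over the kinetic read; more negative B-score means stronger inhibition of depolarization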
# TRPC4 PAM = allosteric potentiators of mouse TRPC4 channel; HEK293 TRPC4beta/mu-opioid, DAMGO EC20, Fluo-4 Ca2+ flux; active compounds read high; B-score at 10 µM; 0.42% of 310,000 active; AID 2227;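 active means B-score of calcium response area above 5 SD of library B-scores, with initial fluorescence ratio within 5 SD of library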;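 further: B-score of integrated fluorescence ratio over time as area under calcium response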
# * hit, by the source's call; i = inactive. Shown are actives, neighbours in structure and some others; about 2.3% of the full set was active somewhere.
SMILES,TRPC4 agonist,TRPC6 activator,TRPC4 inh,TRPC6 inh,TRPC4 PAM
CCN1CCN(S(=O)(=O)c2ccc(Cl)c(C(=O)Nc3nnc(C)s3)c2)CC1,50*,i,i,i,i
CC1CCN(C(=O)N2c3ccccc3Sc3ccccc32)CC1,i,i,i,i,i
Cc1ccc(Cl)cc1NC(=S)N1CCCCCC1,i,i,i,i,i
O=C(OCC(=O)N1CCCC1=O)c1nc(Cl)c(Cl)c(Cl)c1Cl,i,i,i,i,i
CC12CCC(=O)N1C(C(=O)Nc1cc(C(F)(F)F)ccc1N1CCCCC1)CS2 (stereo not given),i,i,i,i,i
O=C(Cn1[nH]c(=O)c2ccccc2c1=O)OCC(=O)N1CCCc2ccccc21,i,i,i,i,i
Cc1ccc(-n2c(-c3ccccc3)c[n+]3c2CCc2ccccc2-3)c(C)c1,i,i,i,-5.54*,i
O=C(Nc1ccc(Cl)cc1)N1CCC(c2nc(-c3cccs3)no2)CC1,137*,i,i,i,i
CC(=O)Nc1cccc(NC(=O)CCNC(=O)c2ccccc2)c1,i,i,i,i,i
N#Cc1c(N)sc2c1CCCCCC2,i,i,-7*,i,i
O=C(CNCc1ccccn1)Nc1ccc([N+](=O)[O-])cc1C(=O)Nc1ccccc1F,i,i,i,i,i
COc1ccc(CNc2nc3ccccc3n2CCN2CCCCC2)cc1,i,i,i,i,i
CCCCOc1ccc(CN(CCO)CCO)cc1[N+](=O)[O-],i,i,i,i,i
CCC1CCc2sc(C(=O)NCC(c3ccc(OC)cc3)N3CCCC3)cc2C1 (stereo not given),55*,i,i,i,i
CC(C)(C)c1ccc(-c2nc3cc(N)ccc3o2)cc1,i,i,i,i,18*
COc1ccc(C(CNC(=O)c2oc3ccc(OC)cc3c2C)N2CCCC2)cc1 (stereo not given),72*,i,i,i,i
COC(=O)c1cccc(N/C=C(\[N+](=O)[O-])S(=O)(=O)c2ccccc2)c1,i,i,i,i,i
CCN(CC)CCOc1ccc(Br)cc1,i,i,i,i,11*
O=C(Nc1ccc(Cl)c(S(=O)(=O)N2CCOCC2)c1)c1ccccc1-c1ccc(C(F)(F)F)cc1,i,i,i,i,i
NCCCn1c(C(=O)c2cc(Cl)c(N)c(Cl)c2)c2ccccc2[n+]1[O-],178*,i,i,i,i
COc1ccc(C(=O)N2CCC(n3c(C)nc4cc(F)ccc43)CC2)cc1,i,i,i,i,i
O=C1CN(C(=O)COC(=O)C2CCN(S(=O)(=O)c3ccccc3C(F)(F)F)CC2)c2ccccc2N1,i,i,i,i,11*
Cc1ccc(NC(=O)CSCc2cc(=O)n3ccsc3n2)c(C)c1,i,i,i,i,i
CC(OC(=O)c1cc(=O)[nH]c2ccccc12)C(=O)NCc1ccccc1 (stereo not given),i,i,i,i,i
O=C(C1CCCN(Cc2ccncc2)C1)N1CCc2ccccc2C1 (stereo not given),164*,i,i,i,i
COCCCn1c(N)c(-c2nc3ccccc3n2C)c2nc3ccccc3nc21,74*,i,i,i,i
Cc1cc2cc(C#N)c(NCCNC(=S)NCCCN3CCOCC3)nc2cc1C,i,i,-6*,i,i
CCc1ccc(Nc2n[n+](-c3ccccc3)c(-c3c(Cl)cccc3Cl)s2)cc1,i,i,i,i,i
CCCN(c1nc(C)cc(OC)n1)S(=O)(=O)c1ccccc1,i,i,-5*,i,i
